From ChEMBL document CHEMBL4428072, “Pharmacophore Model To Discover OX1 and OX2 Orexin Receptor Ligands” (J Med Chem, 2016)
Active and inactive are the calls of the source. No cut-off for these calls is given here.

Assays:
[1] = biological target: T1, Orexin/Hypocretin receptor type 1 (Homo sapiens) (UniProt O43613); test: Ratio of Ki for human OX1 receptor expressed in […] assessed as inhibition of orexin A-induced Ca2+ elevation to Ki for human OX1 receptor expressed in CHO cells by [125I]-orexin A displacement assay
T1 sequence (whole entry): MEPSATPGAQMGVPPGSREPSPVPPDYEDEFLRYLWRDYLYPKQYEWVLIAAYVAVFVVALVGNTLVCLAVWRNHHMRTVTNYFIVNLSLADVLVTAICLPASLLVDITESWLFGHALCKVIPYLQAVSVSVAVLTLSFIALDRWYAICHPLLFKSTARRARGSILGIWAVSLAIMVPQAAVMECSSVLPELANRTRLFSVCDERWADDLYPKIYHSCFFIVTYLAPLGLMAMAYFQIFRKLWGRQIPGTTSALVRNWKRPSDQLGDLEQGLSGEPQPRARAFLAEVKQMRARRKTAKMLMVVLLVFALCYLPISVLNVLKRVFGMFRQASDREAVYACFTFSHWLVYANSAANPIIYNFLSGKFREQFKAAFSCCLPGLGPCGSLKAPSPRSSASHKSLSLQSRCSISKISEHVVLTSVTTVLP

[2] = biological target: T1, Orexin/Hypocretin receptor type 1 (Homo sapiens); test: Displacement of [125I]-orexin A from human OX1 receptor expressed in […] at 10 uM after 90 mins by scintillation counting
[3] = biological target: T1, Orexin/Hypocretin receptor type 1 (Homo sapiens); test: Agonist activity at human OX1 receptor expressed in CHO cells assessed as induction of Ca2+ elevation at 5 uM after 30 mins by FLIPR calcium 4 assay relative to orexin-A; format: functional, cell-based
Procedure, shortened: (§1)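 Screening in CHO-hOX1 or CHO-hOX2 cells loaded with Calcium 4 dye in HBM (137 mM NaCl, 20 mM Hepes, 1 mM CaCl2, pH 7.4) + probenecid. Fluorescence at 485/525 nm, 37 °C. 30 s baseline, compound added to 5 μM final and read for 120 s; the delayed response was read 30 min after addition for 30 s. Tested once in triplicate; % of full orexin-A activation.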

[4] = biological target: T2, Orexin receptor type 2 (Homo sapiens) (UniProt O43614); conditions: CHO, at 5 µM
T2 sequence (whole entry): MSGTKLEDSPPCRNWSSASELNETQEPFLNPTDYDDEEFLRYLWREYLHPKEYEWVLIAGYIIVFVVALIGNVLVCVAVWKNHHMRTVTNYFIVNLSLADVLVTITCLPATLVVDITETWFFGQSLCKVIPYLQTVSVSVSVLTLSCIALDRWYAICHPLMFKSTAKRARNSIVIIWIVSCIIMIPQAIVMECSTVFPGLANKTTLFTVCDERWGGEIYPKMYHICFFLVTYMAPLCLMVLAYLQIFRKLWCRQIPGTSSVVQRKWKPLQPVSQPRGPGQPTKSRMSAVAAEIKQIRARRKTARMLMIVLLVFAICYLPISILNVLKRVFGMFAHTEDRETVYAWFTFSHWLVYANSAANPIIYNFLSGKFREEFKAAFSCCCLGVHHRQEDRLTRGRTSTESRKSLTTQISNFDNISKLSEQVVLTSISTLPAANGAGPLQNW

[5] = biological target: T3, Orexin/Hypocretin receptor type 1 (Homo sapiens, UniProt O43613); test: Antagonist activity at human OX1 receptor expressed in […] assessed as inhibition of orexin A-induced Ca2+ elevation after 30 mins in presence of orexin A by FLIPR calcium 4 assay; format: functional, cell-based
T3 sequence (O43613 whole entry): T1 sequence (whole entry)
Procedure, shortened: (§2)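 Functional inhibition in CHO-hOX1 or CHO-hOX2 cells. Antagonist (10 nM–100 μM, 10-fold series) preincubated 10 min at 37 °C, then 0.3 nM orexin-A added. Ca2+ measured with Calcium 4 dye at 485/525 nm. Ki derived from inhibition of the orexin-A response. Three independent experiments in quadruplicate; mean ± SEM.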

Orexin receptor type 2 [6] = biological target: T4, Orexin receptor type 2 (Homo sapiens, UniProt O43614); test: Antagonist activity at human OX2 receptor expressed in […] assessed as inhibition of orexin A-induced Ca2+ elevation […] in presence of orexin A by FLIPR calcium 4 assay; format: functional, cell-based; procedure, shortened: as §2
T4 sequence (O43614 whole entry): T2 sequence (whole entry)

[7] = biological target: T1, Orexin/Hypocretin receptor type 1 (Homo sapiens); test: Antagonist activity at human OX1 receptor expressed in CHO cells assessed as inhibition of orexin A-induced Ca2+ elevation at 5 uM after 30 mins by FLIPR calcium 4 assay; format: functional, cell-based
Procedure, shortened: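 Screening second round: after the 5 μM compound agonist read in CHO-hOX1 cells, 0.3 nM orexin-A was added at 30 s to all wells and the inhibition of the Ca2+ response was read by Calcium 4 fluorescence at 37 °C. Vehicle controls were included in each column. Tested once in triplicate.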

Orexin receptor type 2 [8] = biological target: T4, Orexin receptor type 2; test: Displacement of [125I]-orexin A from human OX2 receptor expressed in […] after 90 mins by scintillation counting
Procedure, shortened: (§3)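 Intact CHO-hOX1 or CHO-hOX2 cells in HBM + 0.1% stripped BSA + 30 μM dyngo 4a, preincubated 10 min (10 μM antagonist used to define nonspecific binding). 0.05 nM [125I]-orexin-A added with compound (10 nM–100 μM, 10-fold series). Incubated 90 min at room temperature, wells dried, scintillation counted. At least three experiments; IC50/Ki by nonlinear fitting.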

Homo sapiens [9] = organism: Homo sapiens; test: Ratio of Ki for human OX1 receptor expressed in CHO cells to Ki for human OX2 receptor expressed in CHO cells by Ca2+ elevation based assay; format: cell-based; procedure, shortened: as §2
[10] = biological target: T2, Orexin receptor type 2 (Homo sapiens); conditions: CHO, at 10 µM
[11] = biological target: T2, Orexin receptor type 2 (Homo sapiens); test: Agonist activity at human OX2 receptor expressed in […] assessed as induction of Ca2+ elevation at 10 uM after 30 mins by FLIPR back ground response; format: functional, cell-based
Procedure, shortened: (§4)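 CHO-hOX1 or CHO-hOX2 cells plated overnight at 1.5 × 10^4 cells/well, loaded with Calcium 4 dye in HBM + probenecid for 60 min at 37 °C. Fluorescence read at 485/525 nm, 37 °C. 30 s baseline, then compound at 10 μM (tested twice in validation; thrice at 1 and 10 μM in quadruplicate in characterization). Response expressed as % of orexin-A maximal response; background response measured within each experiment.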

[12] = biological target: T1, Orexin/Hypocretin receptor type 1 (Homo sapiens); test: Agonist activity at human OX1 receptor expressed in […] assessed as induction of Ca2+ elevation at 10 uM after 30 mins by FLIPR back ground response; format: functional, cell-based; procedure, shortened: as §4
CHO = test: Induction Ca2+ levels in CHO cells at 1 uM by FLIPR calcium 4 assay; format: functional, cell-based; conditions: Cricetulus griseus
Procedure, shortened: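 Control CHO cells lacking orexin receptors, loaded with Calcium 4 dye in HBM + probenecid for 60 min at 37 °C. Compound added (1 and 10 μM) and the Ca2+ fluorescence response read at 485/525 nm at 37 °C.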

[13] = biological target: T1, Orexin/Hypocretin receptor type 1 (Homo sapiens); test: Agonist activity at human OX1 receptor expressed in CHO cells assessed as induction of Ca2+ elevation at 5 uM after 2 mins by FLIPR calcium 4 assay relative to orexin-A; format: functional, cell-based; procedure, shortened: as §1
[14] = biological target: T1, Orexin/Hypocretin receptor type 1 (Homo sapiens); test: Agonist activity at human OX1 receptor expressed in […] assessed as induction of Ca2+ elevation at 10 uM after 30 mins by FLIPR calcium 4 assay relative to orexin-A; format: functional, cell-based; procedure, shortened: as §4
[15] = biological target: T2, Orexin receptor type 2 (Homo sapiens); test: Agonist activity at human OX2 receptor expressed in CHO cells assessed as induction of Ca2+ elevation at 5 uM after 2 mins by FLIPR calcium 4 assay relative to orexin-A; format: functional, cell-based; procedure, shortened: as §1
[16] = biological target: T2, Orexin receptor type 2 (Homo sapiens); test: Agonist activity at human OX2 receptor expressed in CHO cells assessed as induction of Ca2+ elevation at 10 uM after 30 mins in presence of TCS-1102 by FLIPR calcium 4 assay relative to orexin-A; format: functional, cell-based
Procedure, shortened: (§5)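 Agonist Ca2+ read in CHO-hOX1 or CHO-hOX2 cells loaded with Calcium 4 dye at 37 °C. Compound at 10 μM was added with or without 10 μM orexin antagonist to define the receptor-specific response. Expressed as % of full orexin-A response, taken from orexin-A concentration–response curves run in each experiment.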

[17] = biological target: T2, Orexin receptor type 2 (Homo sapiens); test: Agonist activity at human OX2 receptor expressed in […] assessed as induction of Ca2+ elevation at 10 uM after 30 mins by FLIPR calcium 4 assay relative to orexin-A; format: functional, cell-based; procedure, shortened: as §4
[18] = biological target: T1, Orexin/Hypocretin receptor type 1 (Homo sapiens); test: Agonist activity at human OX1 receptor expressed in CHO cells assessed as induction of Ca2+ elevation at 10 uM after 30 mins in presence of TCS-1102 by FLIPR calcium 4 assay relative to orexin-A; format: functional, cell-based; procedure, shortened: as §5
Homo sapiens [19] = organism: Homo sapiens; test: Ratio of Ki for human OX1 receptor expressed in […] to Ki for human OX2 receptor expressed in […] by [125I]-orexin A displacement assay; format: cell membranes; procedure, shortened: as §3

Row | Compound | Ratio Ki [1] | inhibition [2] [%] | Activity [3] | inhibition [4] [%] | Ki [5] [µM] | Ki (Orexin receptor type 2 [6]) [µM] | inhibition [7] [%] | IC50 (Orexin receptor type 2 [8]) [µM] | Ki (Orexin receptor type 2 [8]) [µM] | inhibition [10] [%] | fold change (FC) [11] | fold change (FC) [12] | Activity (CHO) | Activity [13] | Activity [14] [%] | Activity [15] | other results
1 | O=C(CSc1nnc(-c2cccs2)n1Cc1ccco1)Nc1ccc2c(c1)OCCO2 | 2 to 9 | > 50 | Active | > 20 | 6 | 0.3 | > 20 | 0.13 | 0.2 | > 50 |  |  |  |  |  |  | Ratio Ki (Homo sapiens [9]): 20
2 | COc1ccc(Nc2nc(NCc3ccco3)nc(N/N=C\c3cc(Br)c(O)c(Br)c3)n2)cc1 |  | 20 to 40 | Active |  |  |  |  |  |  | 20 to 40 | 1.4 to 2.2 | 1.9 | inactive | Active | 2.7 | Active | Activity [16]: 3.5%
3 | COc1ccccc1OCCNC[C@@H](O)COc1cccc2[nH]c3ccccc3c12 [(R)-Carvedilol] |  | > 70 | Active |  |  |  |  | 0.9 | 1.4 | > 70 | 1.4 to 2.2 | 3.3 | inactive | Active | 6.3 | Active | Activity [17]: 1 to 3.7%
4 | CCOC(=O)c1c(NC(=O)C(C)Sc2nnc(CNC(=O)c3cc(OC)cc(OC)c3)n2-c2ccccc2OC)sc2c1CCC2 (centres undefined) | 2 to 9 | > 50 | Active | > 20 | 7 | 1 | > 20 | 0.7 | 1.1 | > 50 |  |  |  |  |  |  | 
5 | COc1ccc(CCNC(=O)Cn2c(-c3nonc3N)nc3ccccc32)cc1OC | 2 to 9 | > 50 | Active | > 20 | 13.1 | 0.9 | > 20 | 0.5 | 0.8 | > 50 |  |  |  |  |  |  | 
6 | CC(/C=C/c1ccccc1)=N/Nc1nc(Nc2ccccc2)nc(-n2nc(C)cc2C)n1 |  | 20 to 40 | Active |  |  |  |  | 11.8 | 17.8 | 20 to 40 | 1.4 to 2.2 | 2.8 | inactive | Active | 5.4 | Active | Activity [18]: 2.1%; Activity [17]: 1 to 3.7%
7 | Cc1ccc(C(O)(C(=O)NNc2cc(Cl)ccc2Cl)c2ccc(C)cc2)cc1 | 2 to 9 | > 50 | Active | > 20 | 10.3 | 1.7 | > 20 | 0.8 | 1.3 | > 50 |  |  |  |  |  |  | 
8 | COC(=O)CN(C(C)=O)C(c1ccccc1)c1cc(Br)ccc1NC(=O)c1ccccc1Cl (centres undefined) |  | > 70 | Active |  |  |  |  | 1.7 | 2.5 | > 70 | 1.4 to 2.2 | 3.4 | inactive | Active | 7.3 | Active | Ratio Ki (Homo sapiens [19]): 10; Activity [17]: 1 to 3.7%
9 | Cc1cccc2c1[nH]c1nc(N/N=C\c3c4ccccc4cc4ccccc34)nnc12 |  | > 50 | Active |  | 16.2 |  | > 20 |  |  |  |  |  |  |  |  |  | 
10 | C=CCN1C(=O)C2(Nc3ccccc3C(=O)N2c2ccccc2OC)c2ccccc21 (centres undefined) | 2 to 9 | > 50 | Active | > 20 | 21.6 | 1.2 | > 20 | 0.7 | 1 | > 50 |  |  |  |  |  |  | 
11 | COc1ccc(N(CC(=O)NC(C)c2ccccc2)S(=O)(=O)c2ccc(OC)c(OC)c2)cc1 (centres undefined) | 2 to 9 | > 50 | Active | > 20 | 46.7 | 0.1 | > 20 | 0.07 | 0.1 | > 50 |  |  |  |  |  |  | Ratio Ki (Homo sapiens [9]): 50
